# High-throughput results: PubChem, several laboratories
# In the library only some 4.1% were active in any assay of this set; here they are far more common.
# ATG4B inh: ATG4B protease inhibitors, primary screen, biochemical, fluorescence, uHTS; Cysteine protease ATG4B (Homo sapiens), Q9Y4P1; ATG4B cleavage of LC3-PLA2, NBD-HPC fluorescence, 1 h; inhibition, % at 8.33 µM; 340,000 tested, 0.51% active; AID 504462, 2011; in the data active means inhibition above about 40%
# Target sequence (Q9Y4P1 whole entry, looked up): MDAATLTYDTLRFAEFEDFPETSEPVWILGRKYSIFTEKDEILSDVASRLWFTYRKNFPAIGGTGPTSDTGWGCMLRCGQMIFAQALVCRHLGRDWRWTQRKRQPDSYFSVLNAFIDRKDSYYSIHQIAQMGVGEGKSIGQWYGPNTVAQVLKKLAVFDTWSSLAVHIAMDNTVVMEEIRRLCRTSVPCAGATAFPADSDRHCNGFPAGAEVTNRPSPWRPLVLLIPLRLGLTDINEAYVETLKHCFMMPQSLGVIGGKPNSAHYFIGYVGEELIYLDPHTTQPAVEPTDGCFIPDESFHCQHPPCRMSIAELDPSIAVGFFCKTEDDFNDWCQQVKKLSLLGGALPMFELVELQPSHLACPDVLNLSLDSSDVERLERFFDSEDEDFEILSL
# MC4R antagonist: MC4R antagonists of cAMP signaling, primary screen, cell-based, TR-FRET, antagonist arm of biased-ligand search. Melanocortin receptor 4 (Homo sapiens), P32245. MC4R-expressing cells, MTII-stimulated cAMP, LANCE TR-FRET. inhibition, % at 6.5 µM. 360,000 tested, 0.48% active;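 active means inhibition above its plate's cutoff, the mean of tested wells on that plate plus 3 SD, cut at about 29% in these data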
#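 Assay system: human MC4R-expressing U2OS cells; reagent: Melanotan II stimulation of cells; dosing: 6.5 µM single dose; timing: compound 30 min, challenge 1 h, detection 1 h; signal: TR-FRET cAMP assay; replicates: one well per compound, no replicates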
# MC4R ag barr: MC4R agonists recruiting beta-arrestin, primary screen, cell-based, luminescence, agonist arm of biased-ligand search. Melanocortin receptor 4 (Homo sapiens), P32245. U2OS MC4R beta-arrestin complementation; percent of melanotan II response, DMSO zero. activation, % at 8.9 µM. 360,000 tested, 0.98% active. AID 540308, 2011;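 active means activation above a per-plate cutoff, the mean activation of sample wells on that plate plus 3 SD, cut at about 8% in these data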
# SMARCA2 act: SMARCA2 (BRM) function activators, primary screen, cell-based, luminescence, high throughput; AID 652017, 2013; 370,000 tested, 1% active; activation, % at 9.1 µM; MG213 cells, MMTV-luciferase reporter, dexamethasone, overnight; in the data active means activation above about 7.8%
# MPTP inh: mitochondrial permeability transition pore inhibitors, primary screen, biochemical, isolated mouse mitochondria, absorbance. Ca2+ swelling absorbance, 30 min. inhibition, % at 10 µM. 360,000 tested, 1.4% active. AID 602449, 2012;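 active means inhibition of 50% or more, scaled per plate between neutral and stimulator controls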
# Rh123 counter: fluorescence retest of MPTP screen hits in isolated mitochondria, single concentration | inhibition, % at 10 µM | 5,000 tested, 78% active | membrane potential, Rhodamine 123 fluorescence | shares compounds with MPTP inh; in the data active means inhibition above about 22%
# MPTP abs DR: mitochondrial permeability transition pore inhibitors, dose response, biochemical, absorbance, uHTS hits. IC50, µM. AID 651561, 2012. isolated mitochondria swelling. shares compounds with MPTP inh. 780 tested, 58% active; in the data active means IC50 below about 20 µM
# MPTP cs DR: fluorescent counter-screen in isolated mitochondria, dose response, counter-screen for MPTP inhibitor project, biochemical, fluorescence, uHTS hits; shares compounds with MPTP inh; isolated mitochondria counterscreen, fluorescence read-out; IC50, µM; 780 tested, 49% active; in the data active means IC50 below about 80 µM
# Numbers stand for hits; . = inactive; / = no result shown.
SMILES,ATG4B inh,MC4R antagonist,MC4R ag barr,SMARCA2 act,MPTP inh,Rh123 counter,others
COc1ccc(NC(=S)Nc2ccc(C)c(Cl)c2)cc1OC,.,.,.,.,52,100,
S=C(Nc1ccc(Oc2ccccc2)cc1)NC1CCCC1,.,.,.,.,87,84,
COc1cc(CC(=O)OC2CCOC2=O)cc(OC)c1OC (centres undefined),.,.,.,.,.,/,
CCN1CCCCC(NC(=O)COCc2ccccc2)C1=O (centres undefined),/,/,/,.,/,/,
COc1ccc(NS(=O)(=O)c2ccc(N3CCOCC3)c(N)c2)cc1,.,.,.,.,86,96,
COc1ccc(C)cc1NC(=O)c1ccccc1NS(=O)(=O)c1ccc(Cl)s1,.,.,.,.,88,61,
Cc1ncc(CO)c(/C=N/NC(=O)c2ccc(O)cc2)c1O,.,.,.,.,.,/,
COC(=O)c1cc2c(c3c4cc(OC)ccc4n(S(=O)(=O)c4cccc(C)c4)c13)C(=O)N(Cc1ccc(C(F)(F)F)cc1)C2,/,/,/,.,/,/,
Cc1nn(CC(=O)Nc2ccc3c(c2)OCO3)c(C)c1Cl,.,.,.,.,.,/,
COCC(=O)Oc1c(Sc2ccccc2[N+](=O)[O-])c(C)nn1C(C)(C)C,.,.,.,.,60.3,61.5,
C=CCN1C(=O)[C@@H](CC(=O)NCc2ccc(C)o2)[C@]2(C(=O)OC)CCCCC=C12,/,/,/,.,/,/,
O=C(COC(=O)CCNS(=O)(=O)c1ccc(Cl)cc1)Nc1ccccc1OC(F)F,.,.,.,.,.,/,
CC1(C)OC(=O)C2=C(CC(CCc3ccccc3)OC2c2ccc(F)cc2)O1 (centres undefined),/,/,/,.,/,/,
Cc1ccc(NC(=O)C(C)c2cccc(C(=O)c3ccccc3)c2)cc1O (centres undefined),.,.,.,.,96,84,
CCCCN1C(=N)N([C@@H](CCC)CN2CCC[C@H]2CN2C(N)=NC[C@@H]2Cc2ccccc2)C[C@H]1[C@H](C)CC,.,.,.,.,80.8,.,
CCCCN1C(=O)c2ccc(C(=O)Nc3ccc(C)c(S(=O)(=O)N(C)C)c3)cc2C1=O,.,.,.,.,69,69,
CCn1nnnc1SCC(=O)Nc1nc2ccccc2s1,.,.,.,.,.,/,
CN1C(=O)[C@@]2(C3=C(CCCC3=O)OC3=C2C(=O)CC(C)(C)C3)c2ccccc21,/,/,/,.,/,/,
C/C(=N\Nc1ncc(Cl)cc1Cl)c1ccc(C#N)cc1,.,.,.,.,.,/,
COc1ccc(-c2nnc(SCC(=O)NN=Cc3c(O)ccc4ccccc34)n2-c2ccc(OC)cc2)cc1,/,/,/,.,/,/,
COc1ccc(C2=Nc3ccccc3N(C(=O)c3ccc(C(F)(F)F)cc3)C2C(=O)NCc2ccccc2)cc1 (centres undefined),/,/,/,.,.,/,
Cc1cccc(CC(Cc2nc3ccccc3[nH]2)c2nc3ccccc3[nH]2)c1 (centres undefined),.,.,.,.,88.8,109.8,
COc1ccc(-c2csc(NC(=O)CSc3nc(SC)ns3)n2)cc1,.,.,.,.,65.1,74.3,
Nc1nc2ccccc2n1CCOc1ccc(Cl)cc1,.,.,.,.,.,/,
O/N=C/c1cc(Br)ccc1OCc1ccc(F)cc1,.,.,.,.,.,/,
SMILES,ATG4B inh,MC4R antagonist,MC4R ag barr,SMARCA2 act,MPTP inh,Rh123 counter,others
O=C(COC(=O)C1CC2C=CC1C2)Nc1cccc(S(=O)(=O)N2CCCCC2)c1 (centres undefined),.,.,.,.,59,38,
CCOC(=O)c1nnc(-c2cccs2)nc1Oc1ccccc1C(=O)OC,.,.,.,.,.,/,
COc1ccc2nc3cc(Cl)ccc3c(Nc3cc(C(C)C)c(O)cc3C)c2c1,.,.,.,.,84.4,109.4,
CN1C(=S)SC(N(O)C(=O)Nc2ccc(Cl)c(Cl)c2)C1(C)C (centres undefined),.,.,.,.,98.3,85.9,
O=C(Nc1cccc(C(F)(F)F)c1)N1CCC(c2nc(-c3ccc(F)cc3)no2)CC1,.,.,.,.,76.9,88.8,
O=C(OCc1cn(Cc2ccccc2C(F)(F)F)nn1)N1CCOCC1,/,/,/,.,/,/,
CC(C)C(=O)Nc1ccc(Sc2ccc(F)cc2)cc1,.,.,.,.,51.7,36.7,
COc1cccc(CCN2CCC(CNS(=O)(=O)c3cc(-c4cc(C)no4)ccc3C)CC2)c1,.,.,.,.,79,.,MPTP abs DR=6.8;MPTP cs DR=24
O=C(Nc1cccc(Cl)c1)N1CCSc2cc(Cl)ccc21,.,.,.,.,75.7,87.6,
CCCCN1C(=O)c2ccc(C(=O)Nc3cccc(C)c3C)cc2C1=O,.,.,.,.,.,/,
CN(C)CCCN(C(=O)c1ccc(S(=O)(=O)N2CCCCCC2)cc1)c1nc2c(F)cc(F)cc2s1,.,.,.,.,88.1,.,MPTP abs DR=4.26;MPTP cs DR=.
CCc1ccc(NC(=S)NC(=O)c2c(-c3ccccc3Cl)noc2C)cc1,.,.,.,.,.,/,
O=c1c2cc3cccnc3nc2ncn1Cc1cccs1,/,/,/,.,/,/,
COc1ccc2c(c1)[C@@]1(OCCC=C[C@H]1C)C(=O)N2Cc1ccccc1C(F)(F)F,/,/,/,.,/,/,
N#CCC[C@@H]1CC[C@]2(CCCN(C(=O)c3ccco3)C2)O1,/,/,/,.,/,/,
CC(=O)c1ccc(NC(=O)CSc2nnc(Cn3cnc4ccccc43)o2)cc1,.,.,.,.,.,/,
CCC(Oc1ccccc1)C(=O)Nc1ncc([N+](=O)[O-])s1 (centres undefined),.,.,.,.,89.0,98.1,
CCOC(=O)N1CCN(S(=O)(=O)c2ccc(C(=O)N(CCCN(C)C)c3nc4c(C)c(C)ccc4s3)cc2)CC1,.,.,.,.,75.1,.,MPTP abs DR=5.55;MPTP cs DR=.
Cc1cc(C)c(CN2CCN(C(=O)Cn3cnc4c(OCc5ccccc5)ncnc43)CC2)c(C)c1,/,.,.,.,67,84,
CCN(CC)S(=O)(=O)c1ccc(C)c(NC(=S)Nc2cccc(S(=O)(=O)N3CCCCCC3)c2)c1,.,.,.,.,76,78,
Cc1cc(NC(=O)Nc2ccc(F)c(Cl)c2)no1,.,.,.,.,51,85,
COc1ccc(NC(=O)c2[nH]c(C)c(C(C)=O)c2C)cc1S(=O)(=O)N1CCOCC1,.,.,.,.,.,/,
COc1ccc(Cl)cc1C(=O)Nc1ccc(NC(C)=O)cc1,.,.,.,.,.,/,
Cc1cc(NC(=O)Nc2ccccc2F)ccc1Br,.,.,8.7,.,84.1,90.6,
